According to ChEMBL document CHEMBL5034012, “Procainamide-SAHA Fused Inhibitors of hHDAC6 Tackle Multidrug-Resistant Malaria Parasites” (J Med Chem, 2021):
Calls of active or inactive are those of the source. The calls are words filed in the database; no cut-off is given here.

Experiments:
[1] = test system: HL-60; assay: cells; assay type: functional, cell-based; conditions: Homo sapiens, HL-60, 72 h
[2] = test system: Plasmodium falciparum; assay: Antiplasmodial activity against Plasmodium falciparum 3D7 assessed as time to kill initial parasite load at 10 times IC50 concentration; assay type: functional
Outline: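 Parasite reduction rate assay on 3D7 cultures containing mostly rings, with DHA and pyrimethamine as references. Exposure windows of 6, 24, 48, 72 and 96h; cells then washed, serially diluted 1/3 in fresh RBC and grown 3 weeks before SYBR-green I read-out. Number of wells with growth gives viable parasites per time point, per Sanz et al. One experiment in duplicate.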

[3] = test system: Plasmodium falciparum; assay: Antiplasmodial activity against Plasmodium falciparum 3D7 assessed as DNA damage in trophozoite stage measured upto 72 hrs using Geimsa stain based parasite reduction rate assay; assay type: functional, organism-based; conditions: time hrs <=72
[4] = test system: Plasmodium falciparum; assay: Antiplasmodial activity against Cambodian multidrug-resistant Plasmodium falciparum isolate incubated for 96 hrs measured by SYBR Green 1 assay; assay type: functional, organism-based
Outline: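 Cambodian isolates chosen by multidrug-resistance pattern, 10 per resistance type. Ring-synchronized cultures at 2% hematocrit and 1% starting parasitemia; 11-point 2-step dilutions from 500nM; 96h incubation, then SYBR-green I read-out. Mefloquine and monodesethylamodiaquine served as positive controls. Triplicate wells, one biological replicate per isolate.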

[5] = Microsomal stability in rat liver microsomes assessed as parent compound remaining after 1 hrs; assay type: ADME, Microsome; conditions: read-out: Stability
[6] = Microsomal stability in human liver microsomes assessed as parent compound remaining after 1 hrs; assay type: ADME, Microsome; conditions: read-out: Stability
[7] = Stability in rat plasma assessed as parent compound remaining after 2 hrs; assay type: ADME, cell-free; conditions: read-out: Stability
[8] = Stability in human plasma assessed as parent compound remaining after 2 hrs; assay type: ADME, cell-free; conditions: read-out: Stability
[9] = test system: Plasmodium berghei; assay: Antimalarial activity against Plasmodium berghei infected in C57BL/6 mouse cerebral malaria model infected with assessed as growth reduction at 20 mg/kg, ip bid measured after 4 days; assay type: functional, organism-based; conditions: time 4.0 day
Outline: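 Female C57BL/6 mice, 6 weeks old, infected i.p. with 10⁵ iRBC of GFP-expressing P. berghei ANKA. Treatment began 2h post-infection: i.p. 20mg/kg twice daily for 4 days, vehicle controls alongside; chloroquine 25mg/kg daily as positive control. Hydrochloride salt used. Parasitemia read daily by flow cytometry of 200,000 RBCs and confirmed on Giemsa smears. Mortality followed for 10 days. Single experiment, 5 mice per group.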

[10] = test system: Plasmodium berghei; assay: Antimalarial activity against Plasmodium berghei infected in C57BL/6 mouse cerebral malaria model infected with assessed as increase in mouse survival days at 20 mg/kg, ip bid; assay type: functional, organism-based
Outline: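 Female C57BL/6 mice, 6 weeks old, infected i.p. with 10⁵ iRBC of GFP-expressing P. berghei ANKA. Dosing i.p. started 2h post-infection and ran 4 days: hydrochloride salt at 20mg/kg twice daily, vehicle control, or chloroquine 25mg/kg daily. Parasitemia measured daily by flow cytometry of 200,000 RBCs and confirmed by Giemsa smears. Parasitemia and mortality followed 10 days; n=5 mice/group, single experiment.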

[11] = test system: Plasmodium falciparum; assay: Antiplasmodial activity against Plasmodium falciparum stage IIb-III gametocytes assessed as abnormal morphology by measuring fragile like extensions at highest concentration measured after 72 hrs using Geimsa staining based assay; assay type: functional
Outline: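 Day-4 stage IIb-III gametocytes (asexuals removed by N-acetyl glucosamine), about 1% gametocytemia at 2% hematocrit, treated 72h at 10, 5, 1 or 0.5 µM against 0.1% DMSO. Then washed and recultured with daily medium changes. Morphology and parasitemia scored daily on Giemsa-stained thin smears.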

[12] = test system: HL-60; assay: Cytotoxicity against human HL-60 cells assessed as inhibition of cell proliferation at 32 uM measured after 72 hrs by ATPlite assay; assay type: functional
Outline: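 Cells exposed to compound for 72h; viability read by ATPlite. DMSO control. Technical triplicates, at least two biological replicates. IC50 interpolated from the curves.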

[13] = test system: Plasmodium falciparum; assay: Inhibition of Plasmodium falciparum DNMT activity using nuclear extract assessed as DNA methylation at 32 uM
Outline: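 P. falciparum nuclear extracts tested at 32 µM compound, or the equivalent DMSO. DNA methylation activity normalized to the DMSO sample. Triplicates in two independent experiments.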

[14] = biological target: DNA (cytosine-5)-methyltransferase 3A (Homo sapiens) (UniProt Q9Y6K1); assay: Inhibition of human DNMT3A methylation
[15] = test system: Plasmodium falciparum; assay: Inhibition of Plasmodium falciparum HDAC activity using nuclear extract assessed as inhibition of acetylation at 1 to 10 uM; conditions: dose 1-10 µM
Outline: (§1)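 P. falciparum protein extract (3x10⁻³mg) incubated with compound and 43 µM Tosyl-Gly-Pro-Lys(Ac)-AMC. Buffer: 25mM Tris-HCl pH 8, 140mM NaCl, 3mM KCl, 1mM MgCl₂. Run 45 min at 37°C, then trypsin 15min at RT, then ethanol. Fluorescence read at ex 380/em 460nm. Normalized to DMSO. Duplicates in ≥2 independent experiments.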

[16] = biological target: Histone deacetylase (Homo sapiens) (UniProt Q13547+O15379+Q9UBN7+Q92769+Q9UQL6+Q8WUI4+Q9BY41+Q96DB2+P56524+Q9UKV0+Q969S8); assay: Inhibition of human HDAC activity using nuclear extract of HeLa cells assessed as inhibition of acetylation; assay type: tissue-based
Outline: as §1, with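 “HeLa nuclear” for “P. falciparum protein”, “trypsin (1mg/mL)” for “trypsin”, “AMC fluorescence” for “Fluorescence”, “Background subtracted; data normalized” for “Normalized”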

[17] = test system: Plasmodium falciparum; assay: Antiplasmodial activity against synchronized Plasmodium falciparum NF54 assessed as effect on ring stage parasite growth in intraerythrocytic development cycle at 3 times IC50 concentration measured upto 48 hrs of cell cycle by SYBR Green 1 assay; assay type: functional, organism-based; conditions: time hrs <=48
[18] = test system: Plasmodium falciparum; assay: Antiplasmodial activity against synchronized Plasmodium falciparum NF54 assessed as effect on ring stage parasite growth in intraerythrocytic development cycle at 10 times IC50 concentration incubated upto 48 hrs measured after 72 hrs of post synchronization by SYBR Green 1 assay; assay type: functional, organism-based; conditions: time hrs <=48
[19] = test system: Plasmodium falciparum; assay: Antiplasmodial activity against Plasmodium falciparum NF54 assessed as reduction in growth in intraerythrocytic development cycle at 3 to 10 times of IC50 concentration incubated for 24 to 36 hrs measured after 72 hrs of post synchronization by SYBR Green 1 assay; assay type: functional; parameters: scale not given: the % may be the effect or the level left; conditions: time 24-36 hrs
[20] = test system: Plasmodium falciparum; assay: Antiplasmodial activity against Plasmodium falciparum NF54 assessed as reduction in growth in intraerythrocytic development cycle at 3 times of IC50 concentration incubated for 6 hrs measured after 72 hrs of post synchronization […]; assay type: functional, organism-based
Outline: (§2)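 NF54 asexual parasites tightly synchronized to 0–3hpi. Exposed for 6h at 3× or 10× IC50, starting at 0, 6, 12, 18, 24, 30, 36 or 42hpi. Cells then pelleted, washed in RPMI and returned to culture. Parasitemia counted at 72h post-synchronization on Giemsa-stained thin smears. Survival expressed relative to DMSO. Three independent experiments, one well per condition.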

[21] = test system: Plasmodium falciparum; assay: Antiplasmodial activity against Plasmodium falciparum NF54 assessed as reduction in growth in intraerythrocytic development cycle at 10 times of IC50 concentration incubated for 6 hrs measured after 72 hrs of post synchronization […]; assay type: functional, organism-based
Outline: as §2

Chain of DNA (cytosine-5)-methyltransferase 3A (Homo sapiens) (Q9Y6K1 whole entry, looked up): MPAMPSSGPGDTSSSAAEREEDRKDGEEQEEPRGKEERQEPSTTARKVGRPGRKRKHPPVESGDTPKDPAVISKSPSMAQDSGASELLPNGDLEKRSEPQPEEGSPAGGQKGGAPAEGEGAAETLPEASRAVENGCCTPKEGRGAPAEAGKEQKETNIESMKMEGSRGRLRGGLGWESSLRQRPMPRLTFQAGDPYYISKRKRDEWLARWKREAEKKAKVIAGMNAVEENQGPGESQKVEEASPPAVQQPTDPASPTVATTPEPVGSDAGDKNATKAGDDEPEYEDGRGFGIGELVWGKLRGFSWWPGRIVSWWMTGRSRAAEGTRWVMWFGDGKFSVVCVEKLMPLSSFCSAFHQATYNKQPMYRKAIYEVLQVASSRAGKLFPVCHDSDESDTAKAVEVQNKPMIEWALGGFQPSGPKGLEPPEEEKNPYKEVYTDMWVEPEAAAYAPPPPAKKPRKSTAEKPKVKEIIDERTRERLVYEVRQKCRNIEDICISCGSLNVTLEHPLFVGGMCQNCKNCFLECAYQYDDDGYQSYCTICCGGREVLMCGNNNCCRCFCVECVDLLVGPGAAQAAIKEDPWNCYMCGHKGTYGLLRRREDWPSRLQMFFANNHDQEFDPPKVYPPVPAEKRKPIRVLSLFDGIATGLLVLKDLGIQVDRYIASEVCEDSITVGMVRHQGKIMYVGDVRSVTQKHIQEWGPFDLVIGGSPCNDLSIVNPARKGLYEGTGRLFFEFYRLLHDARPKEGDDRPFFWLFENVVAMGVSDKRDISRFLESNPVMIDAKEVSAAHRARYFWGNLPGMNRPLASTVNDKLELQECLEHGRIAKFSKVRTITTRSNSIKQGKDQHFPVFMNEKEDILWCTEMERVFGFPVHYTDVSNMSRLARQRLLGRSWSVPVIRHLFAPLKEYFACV

For `O=C(CCCCCCC(=O)Nc1ccc(C(=O)NC2CCNCC2)cc1)NO`, the IC50 [1] was 100 µM, the LT99.9 [2] was 34.3 h and the Activity [3] was “Active”. It also gave an IC50 [4] of 0.07 µM, a remaining at 1 h [5] of 100% and a remaining at 1 h [6] of 100%. For the same compound, the remaining at 2 h [7] was 85%, the remaining at 2 h [8] was 85% and the Activity [9] was “Active”. For the same compound, the Survival [10] was “Active” and the Activity [11] was “<=90%”.

With `CCN(CC)CCNC(=O)c1ccc(NC(=O)CCCCCCC(=O)NO)cc1` the inhibition at 32 µM [12] was 65%, the Activity [13] was “inactive” and the inhibition [14] was “inactive”. For the same compound, the Activity [15] was “Active”, the inhibition [16] was “Active” and the Activity [17] was “inactive”. For the same compound, the Activity [18] was “inactive”, the Activity [19] was “<=85%” and the Activity [20] was “inactive”. For the same compound, the Activity [21] was “inactive”, the LT99.9 [2] was 40.3 h and the Activity [3] was “Active”. For the same compound, the IC50 [4] was 0.076 µM and the Activity [11] was “<=90%”.
